Results as given in ChEMBL document CHEMBL1149586 (Bioorg Med Chem, 2007).

What was measured:
[1] = biological target: Matrix metalloproteinase-9 (Homo sapiens, UniProt P14780); assay: Inhibition of MMP9
Stromelysin-1 = Stromelysin-1 (Homo sapiens, UniProt P08254); assay: Inhibition of MMP3
Collagenase 3 = Collagenase 3 (Homo sapiens, UniProt P45452); assay: Inhibition of MMP13
Summary of the method: (§1)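 Human recombinant pro-enzymes, freshly activated with p-aminophenylmercuric acetate at 37 °C for 2 h. Used at 0.6 nM for MMP-13 and 3.8 nM for MMP-8. Incubated with compound from 1 to 5000 nM. Assay began with addition of a fluorogenic substrate (1–10 nM). Initial rates of peptide cleavage were measured fluorimetrically, with (Vi) and without (Vo) compound.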

Neutrophil collagenase = Neutrophil collagenase (Homo sapiens, UniProt P22894); assay: Inhibition of MMP8; summary of the method: as §1
Chain of Neutrophil collagenase (P22894 whole entry): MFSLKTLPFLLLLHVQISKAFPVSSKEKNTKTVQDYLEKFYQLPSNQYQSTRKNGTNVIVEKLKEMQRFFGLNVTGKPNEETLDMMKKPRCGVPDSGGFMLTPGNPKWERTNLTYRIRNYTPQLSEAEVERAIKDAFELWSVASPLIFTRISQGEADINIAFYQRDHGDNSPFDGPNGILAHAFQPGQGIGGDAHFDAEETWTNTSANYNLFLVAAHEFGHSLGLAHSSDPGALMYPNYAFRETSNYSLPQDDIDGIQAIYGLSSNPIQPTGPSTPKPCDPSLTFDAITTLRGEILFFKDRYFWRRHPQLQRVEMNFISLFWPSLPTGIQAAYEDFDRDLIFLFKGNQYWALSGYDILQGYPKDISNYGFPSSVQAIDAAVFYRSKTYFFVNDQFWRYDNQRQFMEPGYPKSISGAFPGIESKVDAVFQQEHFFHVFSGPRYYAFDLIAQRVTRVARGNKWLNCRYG

Interstitial collagenase = biological target: T1, Interstitial collagenase (Homo sapiens, UniProt P03956); assay: Inhibition of MMP1
T1 sequence (P03956 whole entry): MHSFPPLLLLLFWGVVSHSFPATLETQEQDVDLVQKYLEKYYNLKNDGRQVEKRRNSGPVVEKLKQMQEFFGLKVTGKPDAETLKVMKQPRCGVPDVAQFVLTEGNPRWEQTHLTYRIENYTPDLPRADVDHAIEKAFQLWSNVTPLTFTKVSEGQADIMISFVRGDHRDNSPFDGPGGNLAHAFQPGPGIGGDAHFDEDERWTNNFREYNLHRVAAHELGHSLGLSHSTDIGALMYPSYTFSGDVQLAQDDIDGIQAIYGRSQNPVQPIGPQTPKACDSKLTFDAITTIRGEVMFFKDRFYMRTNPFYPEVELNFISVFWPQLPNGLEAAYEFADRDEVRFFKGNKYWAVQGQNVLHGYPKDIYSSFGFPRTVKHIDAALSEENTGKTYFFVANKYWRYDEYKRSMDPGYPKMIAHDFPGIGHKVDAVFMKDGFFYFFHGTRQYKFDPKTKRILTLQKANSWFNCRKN

[2] = biological target: 72 kDa type IV collagenase (Homo sapiens, UniProt P08253); assay: Inhibition of MMP2
Chain of 72 kDa type IV collagenase (P08253 whole entry): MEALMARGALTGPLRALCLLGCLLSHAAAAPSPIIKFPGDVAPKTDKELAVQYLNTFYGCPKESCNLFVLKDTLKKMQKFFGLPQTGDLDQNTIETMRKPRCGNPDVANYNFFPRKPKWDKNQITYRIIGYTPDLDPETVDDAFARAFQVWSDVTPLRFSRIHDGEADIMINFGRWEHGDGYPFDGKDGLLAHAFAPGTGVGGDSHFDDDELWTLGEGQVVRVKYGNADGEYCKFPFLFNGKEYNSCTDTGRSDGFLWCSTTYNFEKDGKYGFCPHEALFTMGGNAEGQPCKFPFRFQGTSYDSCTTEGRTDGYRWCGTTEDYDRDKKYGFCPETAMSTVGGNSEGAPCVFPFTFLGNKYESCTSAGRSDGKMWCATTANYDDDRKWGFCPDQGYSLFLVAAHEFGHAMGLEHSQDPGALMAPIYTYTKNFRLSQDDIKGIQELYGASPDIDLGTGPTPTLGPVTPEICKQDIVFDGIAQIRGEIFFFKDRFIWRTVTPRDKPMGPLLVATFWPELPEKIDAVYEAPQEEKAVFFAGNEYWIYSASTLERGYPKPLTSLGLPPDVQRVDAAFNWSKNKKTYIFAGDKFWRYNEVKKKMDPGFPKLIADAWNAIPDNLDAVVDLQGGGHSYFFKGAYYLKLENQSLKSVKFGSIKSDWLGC
Summary of the method: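 Incubated with compound at 1 to 5000 nM. Started with a fluorogenic quenched peptide substrate (1–10 nM). Initial hydrolysis rate, with (Vi) and without (Vo) compound, was followed by fluorescence.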

[3] = biological target: Matrix metalloproteinase-14 (Homo sapiens, UniProt P50281); assay: Inhibition of MMP14

Chain of Stromelysin-1 (P08254 whole entry): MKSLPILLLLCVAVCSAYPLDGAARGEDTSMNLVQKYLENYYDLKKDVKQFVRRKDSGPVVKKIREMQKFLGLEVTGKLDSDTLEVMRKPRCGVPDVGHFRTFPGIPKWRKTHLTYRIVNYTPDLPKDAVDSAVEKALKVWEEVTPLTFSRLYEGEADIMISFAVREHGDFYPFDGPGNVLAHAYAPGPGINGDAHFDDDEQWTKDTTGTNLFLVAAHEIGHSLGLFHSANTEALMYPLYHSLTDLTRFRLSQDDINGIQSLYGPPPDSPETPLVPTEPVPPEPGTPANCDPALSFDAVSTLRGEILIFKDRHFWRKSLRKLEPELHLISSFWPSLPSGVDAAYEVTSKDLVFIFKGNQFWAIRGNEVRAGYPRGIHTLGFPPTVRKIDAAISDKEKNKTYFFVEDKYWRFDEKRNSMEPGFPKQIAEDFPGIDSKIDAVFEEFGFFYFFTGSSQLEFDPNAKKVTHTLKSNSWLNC
Chain of Matrix metalloproteinase-9 (P14780 whole entry): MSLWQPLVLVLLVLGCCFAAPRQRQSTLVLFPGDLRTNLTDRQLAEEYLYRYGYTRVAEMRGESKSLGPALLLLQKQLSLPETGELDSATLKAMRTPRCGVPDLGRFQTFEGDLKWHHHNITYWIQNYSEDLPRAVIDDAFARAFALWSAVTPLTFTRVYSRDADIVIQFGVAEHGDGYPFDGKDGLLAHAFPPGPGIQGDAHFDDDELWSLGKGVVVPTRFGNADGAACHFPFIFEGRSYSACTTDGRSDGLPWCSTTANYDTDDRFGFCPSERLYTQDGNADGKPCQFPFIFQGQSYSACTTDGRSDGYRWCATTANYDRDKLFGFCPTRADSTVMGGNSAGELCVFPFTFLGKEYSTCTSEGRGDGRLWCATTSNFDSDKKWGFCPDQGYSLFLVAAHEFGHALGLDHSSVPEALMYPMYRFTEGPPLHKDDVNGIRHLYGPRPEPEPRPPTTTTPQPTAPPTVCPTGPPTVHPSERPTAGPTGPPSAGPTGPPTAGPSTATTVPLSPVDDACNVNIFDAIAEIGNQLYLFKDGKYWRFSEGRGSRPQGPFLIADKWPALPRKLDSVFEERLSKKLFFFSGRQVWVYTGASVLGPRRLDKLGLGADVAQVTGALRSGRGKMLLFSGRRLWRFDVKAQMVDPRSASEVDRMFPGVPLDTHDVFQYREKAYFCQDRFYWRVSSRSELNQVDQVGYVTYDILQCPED

Structure (SMILES) | IC50 [1] | IC50 (Stromelysin-1) | IC50 (Collagenase 3) | IC50 (Neutrophil collagenase) | IC50 (Interstitial collagenase) | IC50 [2] | IC50 [3]
CCCCCC/C=C(\CC(=O)NO)C(=O)N[C@@H](Cc1c[nH]c2ccccc12)C(=O)NC | > 10 µM | > 10 µM | 0.122 µM | 0.101 µM | 32 µM | 0.123 µM | 2.66 µM
C/C=C/C=C(\CC(=O)NO)C(=O)N[C@@H](Cc1c[nH]c2ccccc12)C(=O)NC | 0.974 µM | 8.61 µM |  |  | 0.984 µM | 78.5 µM | 0.913 µM
CNC(=O)[C@H](Cc1c[nH]c2ccccc12)NC(=O)/C(=C/C=C/c1ccccc1)CC(=O)NO | 0.038 µM | 21 µM |  |  | 1.24 µM | 0.12 µM | 2.49 µM
CNC(=O)[C@H](Cc1c[nH]c2ccccc12)NC(=O)/C(=C/CCc1ccccc1)CC(=O)NO | 0.045 µM | 1.92 µM |  |  | 9.13 µM | 0.28 µM | 53.1 µM
CNC(=O)[C@H](Cc1c[nH]c2ccccc12)NC(=O)/C(=C/C(C)C)CC(=O)NO | 0.017 µM |  |  |  | 0.018 µM | 0.0092 µM | 0.01 µM
CNC(=O)[C@H](Cc1c[nH]c2ccccc12)NC(=O)[C@@H](CC(=O)NO)CC(C)C [ILOMASTAT] |  |  |  |  |  |  | 0.0134 µM
